Experimental data taken from ChEMBL document CHEMBL4373697, “Cyclization of RGD Peptides by Suzuki-Miyaura Cross-Coupling” (J Med Chem, 2019).

Tests used:
[1] = molecular target: T1, Integrin alpha-V/beta-3 (Homo sapiens, UniProt P05106+P06756); test: Binding affinity to integrin alphavbeta3 receptor in human WM115 cells assessed as inhibition of cell adhesion to vitronectin after 0.5 hr by fluorescence assay; type: cell-based
[2] = molecular target: T1, Integrin alpha-V/beta-3; test: Inhibition of human vitronectin binding to human integrin alphavbeta3 receptor after 1 hr by ELISA; type: protein-complex assay
[3] = molecular target: Integrin alpha-5/beta-1 (Homo sapiens, UniProt P05556+P08648); test: Inhibition of human fibronectin binding to human integrin alpha5beta1 incubated for 1 hr by ELISA; type: protein-complex assay
Chain of Integrin alpha-5/beta-1 (P05556 21-798 limits assumed): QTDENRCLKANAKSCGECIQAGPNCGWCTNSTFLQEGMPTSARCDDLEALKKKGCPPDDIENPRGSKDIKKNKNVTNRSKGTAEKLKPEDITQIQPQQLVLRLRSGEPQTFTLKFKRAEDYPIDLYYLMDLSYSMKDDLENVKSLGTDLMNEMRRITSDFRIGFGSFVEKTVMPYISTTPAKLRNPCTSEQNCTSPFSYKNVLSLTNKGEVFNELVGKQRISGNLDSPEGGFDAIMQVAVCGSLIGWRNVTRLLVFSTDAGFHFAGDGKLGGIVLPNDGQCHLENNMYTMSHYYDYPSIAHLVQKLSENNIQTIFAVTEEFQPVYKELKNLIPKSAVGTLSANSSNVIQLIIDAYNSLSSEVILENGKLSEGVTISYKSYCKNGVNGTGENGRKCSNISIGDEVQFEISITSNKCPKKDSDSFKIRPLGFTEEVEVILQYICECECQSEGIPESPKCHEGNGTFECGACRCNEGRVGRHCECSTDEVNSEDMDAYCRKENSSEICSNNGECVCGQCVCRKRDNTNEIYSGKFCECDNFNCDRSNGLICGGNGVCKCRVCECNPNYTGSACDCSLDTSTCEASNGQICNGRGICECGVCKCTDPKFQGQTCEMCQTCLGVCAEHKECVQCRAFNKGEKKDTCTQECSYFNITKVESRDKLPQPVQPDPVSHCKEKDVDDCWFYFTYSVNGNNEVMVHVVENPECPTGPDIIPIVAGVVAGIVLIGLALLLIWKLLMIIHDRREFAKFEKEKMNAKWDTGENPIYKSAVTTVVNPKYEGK
Chain of Integrin alpha-5/beta-1 (P08648 42-894 limits assumed): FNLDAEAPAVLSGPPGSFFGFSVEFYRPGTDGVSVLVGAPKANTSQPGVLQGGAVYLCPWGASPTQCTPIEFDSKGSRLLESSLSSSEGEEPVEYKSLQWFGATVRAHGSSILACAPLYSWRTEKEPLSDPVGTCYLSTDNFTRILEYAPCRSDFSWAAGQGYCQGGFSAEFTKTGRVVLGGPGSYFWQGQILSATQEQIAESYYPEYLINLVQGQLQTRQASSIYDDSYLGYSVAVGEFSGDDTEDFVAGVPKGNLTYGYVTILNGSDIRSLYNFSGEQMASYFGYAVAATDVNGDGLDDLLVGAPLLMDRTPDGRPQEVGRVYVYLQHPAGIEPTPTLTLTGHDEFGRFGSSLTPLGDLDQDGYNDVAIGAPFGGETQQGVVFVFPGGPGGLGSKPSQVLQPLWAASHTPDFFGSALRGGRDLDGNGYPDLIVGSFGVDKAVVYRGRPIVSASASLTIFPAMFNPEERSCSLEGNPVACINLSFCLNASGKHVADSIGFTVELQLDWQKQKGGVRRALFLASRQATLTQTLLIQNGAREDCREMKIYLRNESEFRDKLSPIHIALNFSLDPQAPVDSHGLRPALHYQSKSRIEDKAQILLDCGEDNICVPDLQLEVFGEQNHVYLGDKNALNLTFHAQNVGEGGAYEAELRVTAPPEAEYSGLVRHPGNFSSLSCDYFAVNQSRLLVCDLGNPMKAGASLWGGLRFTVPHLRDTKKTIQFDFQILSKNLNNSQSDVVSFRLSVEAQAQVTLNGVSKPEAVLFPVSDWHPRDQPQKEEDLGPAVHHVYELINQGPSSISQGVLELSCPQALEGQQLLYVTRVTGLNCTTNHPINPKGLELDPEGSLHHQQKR
Chain of Integrin alpha-5/beta-1 (P08648 895-1049 limits assumed): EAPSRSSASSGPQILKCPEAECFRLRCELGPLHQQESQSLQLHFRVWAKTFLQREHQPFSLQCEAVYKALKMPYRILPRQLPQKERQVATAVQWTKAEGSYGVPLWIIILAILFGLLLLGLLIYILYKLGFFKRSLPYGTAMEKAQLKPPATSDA

[4] = molecular target: Integrin alpha-IIb/beta-3 (Homo sapiens, UniProt P05106+P08514); test: Inhibition of human fibronectin binding to human Integrin alpha2b beta3 receptor incubated for 1 hr by ELISA; type: protein-complex assay
Chain of Integrin alpha-IIb/beta-3 (P05106 27-788 limits assumed): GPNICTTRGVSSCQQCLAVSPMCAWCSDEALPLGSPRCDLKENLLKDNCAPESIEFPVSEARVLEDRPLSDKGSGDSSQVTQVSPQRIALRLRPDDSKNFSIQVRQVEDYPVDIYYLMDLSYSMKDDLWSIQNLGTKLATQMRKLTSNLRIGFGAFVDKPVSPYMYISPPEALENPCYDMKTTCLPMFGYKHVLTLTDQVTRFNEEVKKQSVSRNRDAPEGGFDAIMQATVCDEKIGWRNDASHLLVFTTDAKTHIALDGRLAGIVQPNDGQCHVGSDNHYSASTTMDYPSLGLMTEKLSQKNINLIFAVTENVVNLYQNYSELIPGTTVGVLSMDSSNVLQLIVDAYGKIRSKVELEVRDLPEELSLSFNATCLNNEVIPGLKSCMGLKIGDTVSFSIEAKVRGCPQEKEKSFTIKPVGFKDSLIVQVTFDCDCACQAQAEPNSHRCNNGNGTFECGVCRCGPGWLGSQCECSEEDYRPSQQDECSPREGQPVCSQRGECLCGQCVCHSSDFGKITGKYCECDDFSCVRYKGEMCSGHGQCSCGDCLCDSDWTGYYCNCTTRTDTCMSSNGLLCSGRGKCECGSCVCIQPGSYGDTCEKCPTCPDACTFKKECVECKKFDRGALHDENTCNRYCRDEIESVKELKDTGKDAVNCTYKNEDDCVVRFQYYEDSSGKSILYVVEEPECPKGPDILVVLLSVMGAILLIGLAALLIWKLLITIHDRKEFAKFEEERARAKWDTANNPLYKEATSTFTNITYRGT
Chain of Integrin alpha-IIb/beta-3 (P08514 32-887 limits assumed): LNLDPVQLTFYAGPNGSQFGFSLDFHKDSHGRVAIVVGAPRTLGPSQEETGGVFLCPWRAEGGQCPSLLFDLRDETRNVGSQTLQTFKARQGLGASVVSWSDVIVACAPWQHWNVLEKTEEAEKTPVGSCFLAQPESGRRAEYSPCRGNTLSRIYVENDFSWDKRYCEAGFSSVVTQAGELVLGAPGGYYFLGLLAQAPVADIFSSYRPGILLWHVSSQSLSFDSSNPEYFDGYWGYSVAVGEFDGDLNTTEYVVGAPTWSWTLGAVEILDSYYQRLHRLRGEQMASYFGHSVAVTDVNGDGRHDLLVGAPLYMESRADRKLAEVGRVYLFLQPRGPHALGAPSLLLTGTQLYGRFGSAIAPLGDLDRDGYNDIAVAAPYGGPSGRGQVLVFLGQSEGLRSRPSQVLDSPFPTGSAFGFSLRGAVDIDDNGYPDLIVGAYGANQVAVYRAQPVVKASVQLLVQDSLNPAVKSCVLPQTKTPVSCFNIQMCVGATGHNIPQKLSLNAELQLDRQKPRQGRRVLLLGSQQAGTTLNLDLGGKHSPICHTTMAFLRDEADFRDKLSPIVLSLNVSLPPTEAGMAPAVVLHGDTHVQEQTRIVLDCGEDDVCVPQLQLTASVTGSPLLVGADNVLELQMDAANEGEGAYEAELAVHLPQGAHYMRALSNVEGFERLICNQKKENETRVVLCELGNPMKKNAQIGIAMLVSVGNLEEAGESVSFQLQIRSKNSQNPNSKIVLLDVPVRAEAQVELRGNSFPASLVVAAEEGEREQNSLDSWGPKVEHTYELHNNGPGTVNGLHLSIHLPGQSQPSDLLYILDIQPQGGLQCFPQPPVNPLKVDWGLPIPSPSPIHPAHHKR
Chain of Integrin alpha-IIb/beta-3 (P08514 891-1039 limits assumed): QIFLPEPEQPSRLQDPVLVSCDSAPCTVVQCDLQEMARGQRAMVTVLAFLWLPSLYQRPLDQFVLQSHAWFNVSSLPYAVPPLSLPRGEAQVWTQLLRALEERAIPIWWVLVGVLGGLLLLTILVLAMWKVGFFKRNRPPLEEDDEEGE

[5] = Half-life in human plasma at 500 uM incubated for 24 hrs and measured up to 24 hrs by LC-MS analysis; type: ADME, cell-free
Procedure, shortened: (§1)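 Compound from DMSO stock (final DMSO ≤1%) in human citrate plasma, pH 7.5, incubated at 37 °C, 400 rpm, for 24 h. Aliquots were taken at 0, 1, 3, 6, 8 and 24 h and quenched with cold acetonitrile containing warfarin (50 µM final) as internal standard, then centrifuged. Supernatant was run by LC-MS; UV peak area was compared with the internal standard.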

[6] = Half-life in human plasma at 250 uM incubated for 24 hrs and measured up to 24 hrs by LC-MS analysis; type: ADME, cell-free; procedure, shortened: as §1

T1 sequence (P05106 27-788 limits assumed): as the sequence (P05106 27-788 limits assumed) above
T1 sequence (P06756 31-889 limits assumed): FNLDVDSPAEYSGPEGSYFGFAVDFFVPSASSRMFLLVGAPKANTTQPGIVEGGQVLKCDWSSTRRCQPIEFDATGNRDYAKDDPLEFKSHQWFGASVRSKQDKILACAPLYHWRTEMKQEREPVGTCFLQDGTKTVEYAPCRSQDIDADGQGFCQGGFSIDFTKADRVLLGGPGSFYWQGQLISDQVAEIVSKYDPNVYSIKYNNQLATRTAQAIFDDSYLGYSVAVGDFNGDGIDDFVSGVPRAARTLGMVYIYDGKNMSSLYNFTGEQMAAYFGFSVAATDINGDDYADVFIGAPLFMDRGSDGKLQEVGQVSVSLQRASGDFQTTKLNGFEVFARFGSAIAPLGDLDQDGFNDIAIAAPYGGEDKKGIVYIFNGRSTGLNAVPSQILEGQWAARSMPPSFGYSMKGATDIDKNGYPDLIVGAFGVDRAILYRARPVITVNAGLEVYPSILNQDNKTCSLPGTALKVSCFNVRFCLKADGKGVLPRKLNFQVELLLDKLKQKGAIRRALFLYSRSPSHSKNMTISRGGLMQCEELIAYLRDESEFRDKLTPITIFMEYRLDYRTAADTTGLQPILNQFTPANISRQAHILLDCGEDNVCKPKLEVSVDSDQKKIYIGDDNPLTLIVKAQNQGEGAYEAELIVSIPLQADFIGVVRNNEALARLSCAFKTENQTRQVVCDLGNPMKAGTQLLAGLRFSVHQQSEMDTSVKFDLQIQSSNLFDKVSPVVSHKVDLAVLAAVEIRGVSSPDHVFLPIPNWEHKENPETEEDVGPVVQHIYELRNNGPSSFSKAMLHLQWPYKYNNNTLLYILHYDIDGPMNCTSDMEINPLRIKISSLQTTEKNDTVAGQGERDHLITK
T1 sequence (P06756 891-1048 limits assumed): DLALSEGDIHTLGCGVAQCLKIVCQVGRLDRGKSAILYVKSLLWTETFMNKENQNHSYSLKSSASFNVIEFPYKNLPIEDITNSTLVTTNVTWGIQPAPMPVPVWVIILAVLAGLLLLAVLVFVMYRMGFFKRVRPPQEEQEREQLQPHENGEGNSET

Row | IC50 [1] | IC50 [2] | IC50 [3] | IC50 [4] | half-life at 500 µM [5] | half-life at 250 µM [6] | Structure (SMILES)
1 | 9400 nM | 5.4 to 13.9 nM | 547 nM | 5800 nM | > 1440 min | – | CN1C(=O)[C@H](Cc2ccccc2)NC(=O)[C@H](CC(=O)O)NC(=O)CNC(=O)[C@H](CCCNC(=N)N)NC(=O)c2cccc(c2)-c2cccc3c(c[nH]c23)C[C@@H]1C(N)=O
2 | > 500000 nM | 239 nM | > 10000 nM | – | – | – | CN1C(=O)[C@H](CC(=O)O)NC(=O)CNC(=O)[C@H](CCCNC(=N)N)NC(=O)c2ccc(cc2)-c2cccc3c(c[nH]c23)C[C@H]1C(N)=O
3 | 310000 nM | 59.2 nM | > 10000 nM | – | – | – | N=C(N)NCCC[C@@H]1NC(=O)c2ccc(cc2)-c2ccc3c(c[nH]c3c2)C[C@H](C(N)=O)NC(=O)[C@H](Cc2ccccc2)NC(=O)[C@H](CC(=O)O)NC(=O)CNC1=O
4 | > 500000 nM | 36.2 nM | 563 nM | – | – | – | CN1C(=O)[C@H](Cc2ccccc2)NC(=O)[C@H](CC(=O)O)NC(=O)CNC(=O)[C@H](CCCNC(=N)N)NC(=O)CCCCc2cccc3c(c[nH]c23)C[C@@H]1C(N)=O
5 | 250000 nM | 12.8 nM | 325 nM | 5030 nM | – | – | CN1C(=O)[C@H](Cc2ccccc2)NC(=O)[C@H](CC(=O)O)NC(=O)CNC(=O)[C@H](CCCNC(=N)N)NC(=O)CCc2cccc3c(c[nH]c23)C[C@@H]1C(N)=O
6 | > 500000 nM | 579 nM | 5670 nM | – | – | – | N=C(N)NCCC[C@@H]1NC(=O)c2ccc(cc2)-c2cccc3c(c[nH]c23)C[C@@H](C(N)=O)NC(=O)[C@@H](Cc2ccccc2)NC(=O)[C@H](CC(=O)O)NC(=O)CNC1=O
7 | 11100 nM | 23 nM | 835 nM | > 10000 nM | – | – | CN1C(=O)[C@H](Cc2ccccc2)NC(=O)[C@H](CC(=O)O)NC(=O)CNC(=O)[C@H](CCCNC(=N)N)NC(=O)c2ccc(cc2)-c2cccc3c(c[nH]c23)C[C@@H]1C(N)=O
8 | > 500000 nM | 38.9 nM | 419 nM | – | – | – | CN1C(=O)[C@H](Cc2ccccc2)NC(=O)[C@H](CC(=O)O)NC(=O)CNC(=O)[C@H](CCCNC(=N)N)NC(=O)CCCCCc2cccc3c(c[nH]c23)C[C@@H]1C(N)=O
9 | > 500000 nM | 491 nM | 3660 nM | – | – | – | N=C(N)NCCC[C@@H]1NC(=O)c2ccc(cc2)-c2cccc3c(c[nH]c23)C[C@@H](C(N)=O)NC(=O)[C@H](CC(=O)O)NC(=O)CNC1=O
10 | 244000 nM | 14.9 nM | 2720 nM | > 10000 nM | – | – | CN1C(=O)[C@H](Cc2ccccc2)NC(=O)[C@H](CC(=O)O)NC(=O)CNC(=O)[C@H](CCCNC(=N)N)NC(=O)c2ccc(cc2)-c2ccc3c(c[nH]c3c2)C[C@@H]1C(N)=O
11 | 158000 nM | 64.6 nM | 1.92 nM | – | – | – | CN1C(=O)[C@H](Cc2ccccc2)NC(=O)[C@H](CC(=O)O)NC(=O)CNC(=O)[C@H](CCCNC(=N)N)NC(=O)c2ccccc2-c2cccc3c(c[nH]c23)C[C@@H]1C(N)=O
12 | 51000 nM | 17.7 nM | 9290 nM | > 10000 nM | – | – | N=C(N)NCCC[C@@H]1NC(=O)c2ccc(cc2)-c2cccc3c(c[nH]c23)C[C@H](C(N)=O)NC(=O)[C@H](Cc2ccccc2)NC(=O)[C@H](CC(=O)O)NC(=O)CNC1=O
13 | > 500000 nM | 65 nM | 983 nM | – | – | – | N=C(N)NCCC[C@@H]1NC(=O)c2cccc(c2)-c2cccc3c(c[nH]c23)C[C@@H](C(N)=O)NC(=O)[C@@H](Cc2ccccc2)NC(=O)[C@H](CC(=O)O)NC(=O)CNC1=O
14 | > 500000 nM | 19 nM | 8030 nM | – | – | – | N=C(N)NCCC[C@@H]1NC(=O)c2cccc(c2)-c2cccc3c(c[nH]c23)C[C@@H](C(N)=O)NC(=O)[C@H](CC(=O)O)NC(=O)CNC1=O
15 | > 500000 nM | 537 nM | > 10000 nM | – | – | – | CN1C(=O)[C@H](CC(=O)O)NC(=O)CNC(=O)[C@H](CCCNC(=N)N)NC(=O)c2ccc(cc2)-c2cccc3c(c[nH]c23)C[C@@H]1C(N)=O
16 | > 500000 nM | 41.3 nM | 5940 nM | > 10000 nM | – | – | N=C(N)NCCC[C@@H]1NC(=O)c2ccc(cc2)-c2cccc3c(c[nH]c23)C[C@H](C(N)=O)NC(=O)[C@H](CC(=O)O)NC(=O)CNC1=O
17 | > 500000 nM | 95.2 nM | 2160 nM | – | – | – | CN1C(=O)[C@@H](Cc2ccccc2)NC(=O)[C@H](CC(=O)O)NC(=O)CNC(=O)[C@H](CCCNC(=N)N)NC(=O)c2ccc(cc2)-c2cccc3c(c[nH]c23)C[C@H]1C(N)=O
18 | > 500000 nM | 34 nM | 154 nM | – | – | – | CN1C(=O)[C@H](Cc2ccccc2)NC(=O)[C@H](CC(=O)O)NC(=O)CNC(=O)[C@H](CCCNC(=N)N)NC(=O)CCCc2cccc3c(c[nH]c23)C[C@@H]1C(N)=O
19 | – | – | – | – | – | 30 min | CCN(CC)CCOC(=O)c1ccc(N)cc1 [PROCAINE]
